From the EternaBench riboswitch data

System: MS2 coat protein
Experiment: apparent Kd, MS2 coat protein; higher = weaker binding; RNA-MaP array; FMN 200 µM where present
In short: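 The apparent Kd is the median of filtered binding-curve fits, one per cluster, to green signal normalised to red-channel RNA signal and control-cluster median Fmax. The clusters were on Illumina sequencing chips, and stalled E. coli RNA polymerase had transcribed the designs on them. Titration used SNAP-549-labelled MS2 coat protein from 0.7 or 1.5 nM, doubling to 3 µM, without and then with constant ligand, in 100 mM Tris-HCl pH 7.5, 80 mM KCl, 4 mM MgCl2, BSA, DTT, yeast tRNA and Tween-20.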

[1] = designed as: OFF switch for flavin mononucleotide, no ligand
[2] = ligand present: flavin mononucleotide, designed as: OFF switch for flavin mononucleotide
[3] = designed as: ON switch for flavin mononucleotide, no ligand
[4] = ligand present: flavin mononucleotide, designed as: ON switch for flavin mononucleotide

| Sequence | apparent Kd [1] [nM] | apparent Kd [2] [nM] | apparent Kd [3] [nM] | apparent Kd [4] [nM] |
| --- | --- | --- | --- | --- |
| GUGUAGUGAGGAUAUCGUUGUUAGGAGGAGAAGGUAGGAGGCGAGAAGGCACAUGAGGAUCACCCAUGUAUGAG | 35.1 | 23.7 | – | – |
| AAAGAACAUGAGGAUCACCCAUGUGAGGAUAUGCGAAAACCGCUGACAAACCAGACGGGCAGAAGGCAUAUGGU | 56.2 | 76.3 | – | – |
| GAACUCGUGAAGGAUAUCCGUACCAAAGCGGCAGGAGAAGGUCACACAUGAGGAUCACCCAUGUGGUACCUCGU | 30 | 130 | – | – |
| CUGCGUCGUGUUAGGAUAUCCAGCGGUGCGCGCCAGGAGAAGGAACAUGAGGAUCACCCAUGUAAACCGAUGGC | 12.4 | 13.4 | – | – |
| ACUGGUCGAGGAUAUACAUUCGUGCUUCGGCACGUAAGAUCACAUGAGGAUCACCCAUGUAGAAGGCGACCAGU | 104 | 732 | – | – |
| CAGGUAGCUACAGGAUAUACACGUCUGGAUAAACCAGACGAAUAACCCACAUGAGGAUCACCCAUGUAGAAGGGUAGCUGCCUG | 15.4 | 21.3 | – | – |
| GCAGCAUAUGCAGGAUAUCAGCACGUGUAGUGCUGAGAAGGGCACAUGAGGAUCACCCAUGUGAUCAAUUAAUAUAUAUGCUGC | 6.36 | 16.4 | – | – |
| AACUCGUUAGGAUAUACCGCCAACGAUACCUCGUGAAACAUACAUGAGGAUCACCCAUGUAGAAGGAGCGAGCA | 16.9 | 23.3 | – | – |
| UAGCUCCAUGUGAGGAUAUAGACUCGGACCCGGGAUUAGAAGGUACAUGAGGAUCACCCAUGUAUCCAACUUGU | 15.3 | 16.6 | – | – |
| AAAAGCAUCCAGUAUCAAAAUACAUGAGGAUCACCCAUGUAGCAGGAUAUCAACGUUCCCGACGGUGAGAAGGGCUAUAUGUUG | 7.47 | 9.26 | – | – |
| GUGGUCAGACAUGAGGAUCACCCAUGUGGAAUAAAUAAGGAGAAGGAUAUGAAAUAUAGGAUAUAUCAGAAGGUCUGGUUGGUG | – | – | 72.2 | 77.1 |
| CCUUUGUCAGGAUAUCAGAACGCGCUCGUAGGGAGCGCGAAUGAGAAGGGACAUGAGGAUCACCCAUGUAAAGA | 94.7 | 492 | – | – |
| UUGGACGUCGUAGGAUAUGUAGGAUAUUCCUACAUGAGGAUCACCCAUGUGGACAUGGAAGAAGGACAGAAGGACGAUGUCCAU | – | – | 63.7 | 4.7 |
| GGGUAGUGAGGAUAUCGUUGUUAGGAGGAGUAGGUAGGAGGCGAGAAGGCACAUGAGGAUCACCCAUGUAUGGA | 36.2 | 33.3 | – | – |
| CAGUGCUGUUGAGAGGAUAUGCGGUGAUGGACAUGAGGAUCACCCAUGUUAGCGACAGCGUUACGGCAGAAGGCUCUACCCACUG | – | – | 49.4 | 22.4 |
| GAGGGACAUGAGGAUCACCCAUGUGGUAAAUUUAAAGGAUAUUAGUGUGGGAAAGUAGGGUAAGAAGGUUGAUUGG | – | – | 94.8 | 80.1 |
| AGACCCUGAACGAAAUCAUACAGUCAGGAUAUACAUGAGGAUCACCCAUGUGCGUACCAACUCGUGUAGAAGGGACUUUCAGGG | 12.3 | 30.2 | – | – |
| GCUUAUAGAGGAUAUACAGAUUAUUACAUGAGGAUCACCCAUGUUCUUCAAUGUAUAUAUGUAGAAGGCUAAGGAU | 61.5 | 257 | – | – |
| GAUGAGAGAGGAUAUACAUGAGGAUCACCCAUGUAAUUUUCGGACAUGGAAGCCUGAUGUAGAAGGCUCGCAUG | 78.5 | 38.6 | – | – |

| Sequence | apparent Kd [1] [nM] | apparent Kd [2] [nM] | apparent Kd [3] [nM] | apparent Kd [4] [nM] |
| --- | --- | --- | --- | --- |
| UGUGCGUAUGUGAGGAUAUGCUGGUCCUUGGAUCGGCAGAAGGCACAUGAGGAUCACCCAUGUGGUGUCGUACC | 161 | 40.4 | – | – |
| GUAUUGUGAGGAUAUCCAAUAUAUGACAUGAGGAUCACCCAUGUUUCCACUCGUACCUCCGGAGAAGGCACAGUUU | 28.3 | 24.3 | – | – |
| GCCACAAGGGCAGGAUAUGAACUUAAUGGCAGUUUAGAAGGGUCACUCGUGGGUUAAAAUCACAUGAGGAUCACCCAUGUAUAG | – | – | 664 | 84.7 |
| UAUAUAAUUAAGAGCUGGCUCAAAACAUGAGGAUCACCCAUGUAGGAUAUCAGCACGAUAAGUGCUGAGAAGGACAUCCAGCUC | 16.9 | 24.5 | – | – |
| AAAAAACAUGAGGAUCACCCAUGUAAAAAAAUCGCAGGAUAUAGGGUCGCGAAAGCGACCCUAGAAGGGCGAUCCU | – | – | 260 | 87.7 |
| AUUUUGUCAGGAUAUGACUAGAUGCACGAAAGUGCAUCUACUUAGAAGGGACAUGAGGAUCACCCAUGUAUUCC | 17.3 | 17.8 | – | – |
| AGCAUGCUAGGAUAUACGGGACAUUAGGGUUUGUCGUGUGGACAUGAGGAUCACCCAUGUAGAAGGAGCGUGCA | 54.4 | 228 | – | – |
| AUUUUAUAAUAGAAGGAGGACUUCAUGAGGAUCACCCAUGUGUUGGUACUUAGGAUAUGUAAUAACAUGAGGAUCACCCAUGUC | – | – | 55.9 | 49.8 |
| GCGCCGCAGCGGUACACGAGACAUGAGGAUCACCCAUGUGACAGAAGGGACUUGUUAAAGGUAGGUCAGGAUAUGUCUUAAAAG | – | – | 184 | 56.5 |
| UCCUUGUCCUGAGGAUAUCCGUGGUGACCGAAAGGAGAAGGCAGGACAUGAGGAUCACCCAUGUACCCAGAAAACGUGCAGAGA | 35.9 | 232 | – | – |
| UGUCCGAGCAGAGGAUAUUACAUGAGGAUCACCCAUGUAUGAACCAAUAGCUGGAAACAGCAAUGUAAGAAGGCUGCUCCGACA | 12.2 | 155 | – | – |
| GUAUGAGCGAUAGGAUAUACUGAGAUUGAAUGGGUAGAAGGAUCUCUUGUGAGGAAGACAUGAGGAUCACCCAUGUCACGGGCC | – | – | 100 | 175 |
| AUAUAUAUCCAGAAGGUGCCAGCGAGAGCUGCACAUGAGGAUCACCCAUGUUGUCGGUGACGACGCAAGGAUAUGGAUAUAUAU | – | – | 28.2 | 7.43 |
| GCGUAAAAGAUCCUAUUUAUCUACAUGAGGAUCACCCAUGUGCAGGAUAUGCUAAAAUUAAAAUAGCAGAAGGGCAAUAACCGC | 54 | 179 | – | – |
| AAGAUGUGAGGAUAUCACGAGAGCGUCAAACGGACACUCUCUGAGAAGGCACAUGAGGAUCACCCAUGUCCAAA | 57.2 | 295 | – | – |
| UUAUGCUUUAAGAAGGUUCAAACUACAUAUUGCGCACAUGAGGAUCACCCAUGUUGGUGAAUAAGAAAGGAUAUUAGACUGUGC | 332 | 223 | – | – |
| UUGAGGUAGGAGAAGGACAGAGGCGGAAACACAAACAUGAGGAUCACCCAUGUAGGAUAUCCUAACUAACGAGAAUACCUCAAG | 6.36 | 6.89 | – | – |
| GUCAGCUCGUGAGGAUAUACAUGUGCUGGAUACAGCACUAUUAAGUUCACAUGAGGAUCACCCAUGUAGAAGGCACGAGCUGAU | 15.8 | 20.4 | – | – |
| UGAAUGGCAGGAUAUACAUGAGGAUCACCCAUGUUGCUGCUCUAUAUGCCGUCCUUGAGUAGAAGGGUCAUUUA | 19.2 | 32.5 | – | – |

| Sequence | apparent Kd [1] [nM] | apparent Kd [2] [nM] | apparent Kd [3] [nM] | apparent Kd [4] [nM] |
| --- | --- | --- | --- | --- |
| UUGGACGUCGUAGGAUAUGUAGGAUAUUCCUACAUGAGGAUCACCCAUGUUGACAUGGAAGAAGGACAGAAGGACGAUUUCCAU | – | – | 284 | 5.41 |
| CCAAUUCUGGCAUCCUUAUUACAUGAGGAUCACCCAUGUUGUGAGGAUAUCCCAACCCACGGUCAGGAGAAGGCACAAAGAGGG | 4.9 | 5.01 | – | – |
| UGUCGGAGCAGAGGAUAUUACAUGAGGAUCACCCAUGUAUGAAGCAAUAGCUGGAAACAGCAAUGUAAGAAGGCUGCUCCGACA | 5.7 | 7 | – | – |
| GCUGGAAAAGGAUAUACAUAACGUGCUUCGGCACGAGAUCUACAUGAGGAUCACCCAUGUAGAAGGUUUCCAGC | 14 | 30.2 | – | – |
| CUUGUACUCGGAGGAUAUCGAUAUCAAACAUGAGGAUCACCCAUGUUGAGGAUCACACAUGUAAAUGAGAAGGCUGACGUUGCU | – | – | 22.9 | 26.3 |
| AACACAACAUGAAACAUGAGGAUCACCCAUGUUGUUUGUAAUCAGGAUAUGAUCUCAAGAAUGAAUUAGAAGGGAUAUGGAUUU | – | – | 31.8 | 39.6 |
| CUUCUGUCAGGAUAUGCGAAUCACCACUGGGUCAGUGGUGAGCAGAAGGGACAUGAGGAUCACCCAUGUAAAGU | 36.3 | 169 | – | – |
| AAUAGUGGCGUAGGAUAUCUGCGUACAUGAGGAUCACCCAUGUCUCCCAGCCGCUGAGCUGGGACAGAGAAGGGCGACCGCAUA | – | – | 229 | 88.9 |
| UCGGCGCGAGGAUAUACGGUUGCUUGGUAGGGUCGUGGCGUACAUGAGGAUCACCCAUGUAGAAGGCGCGCCGC | – | 60.3 | – | – |
| GUCGUGCGGCUUUGCUGUACGAGUACAUGAGGAUCACCCAUGUAGGAUAUGGUUCGCUUUGCGUGCCAGAAGGGCGUGCGUUGU | 28.7 | 28.1 | – | – |
| AAAAUCUAUAGAGGAUAUCCAUACACUACAUACGGAGAAGGCUAACAAUCAUGAGGACAUGAGGAUCACCCAUGUUGUGACCAU | – | – | 24.8 | 17.2 |
| ACAUUAGAAGAGAAGGUUCAUACUAUUAUCAACAUACAUGAGGAUCACCCAUGUUGGUGAUUAAGAAAGGAUAUUUAUAACACU | 23.1 | 20.6 | – | – |
| UGACCACAUGAGGAUCACCCAUGUGAGGAUAUCAGAAUACGGCAUCGGGCCGUACUUUUGAGAAGGCACAUAAA | 24.1 | 65.2 | – | – |
| GUCGGGAUUACAUGAGGAUCACCCAUGUCAGAACGGGCAGUUAGAAGGUGCCAUUAGGGAGAGGGUAAGGAUAUAAUUUUUGGC | – | – | 12 | 10.4 |
| GACUGCGUUAUGAAGGAUAUCCGCGUCUGGACAUGAGGAUCACCCAUGUAUACUUGGAUCGUGCAGGAGAAGGUCAAGGGUGAUU | – | – | 90 | 265 |
| UUGGACUACGUAGGAUAUGUAGGAUAUUCCUACAUGAGGAUCACCCAUGUUAGCAUGUAAGUAGGACAGAAGGACGUGGUCCAU | – | – | 540 | 24.9 |
| UCAUACGUUGAGGAUAUGUCAGUUAGAAUAUUUACAGAAGGCGAUACAUGAGGAUCACCCAUGUUUAUGGGCAU | 188 | 207 | – | – |
| GAACAUGAGGAUCACCCAUGUUCUCCAGAAGGCCGUACAUUUAAAAGUGGAUGGAUUAGUGUUGCGGAGGAUAUGGAGGUGCAA | – | – | 72 | 17.8 |
